What is called inhibition is the percentage by which the read-out fell short of the control. What is called IC50 is the concentration needed to halve the response being measured.

Experiment [1] relates to Kappa-type opioid receptor (Homo sapiens), P41145 [M142A]. As to the kind of experiment: Displacement of 3H-U69593 from KOR M142A mutant (unknown origin). A digest of the protocol: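 Single-point KOR mutants were retested alongside wild-type receptor in ³H-U69593 competition binding. 12-point concentration-response from 100 µM to 10 nM, run in triplicate; Ki derived.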
Kappa-type opioid receptor (Homo sapiens), P41145 [M142A], sequence (P41145 whole entry M142A): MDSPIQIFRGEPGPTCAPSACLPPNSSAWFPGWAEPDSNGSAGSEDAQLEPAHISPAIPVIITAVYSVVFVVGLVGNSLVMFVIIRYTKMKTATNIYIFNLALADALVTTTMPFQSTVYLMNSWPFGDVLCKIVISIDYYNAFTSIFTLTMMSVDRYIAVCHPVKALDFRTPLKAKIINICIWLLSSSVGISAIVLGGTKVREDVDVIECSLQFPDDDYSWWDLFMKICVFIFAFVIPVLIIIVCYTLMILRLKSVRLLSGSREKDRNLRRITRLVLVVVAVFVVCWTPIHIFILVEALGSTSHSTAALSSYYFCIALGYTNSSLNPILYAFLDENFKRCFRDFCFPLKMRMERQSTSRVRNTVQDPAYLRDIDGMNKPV
On the technique in general: In a radioligand displacement assay an active substance lowers the binding of a labelled ligand.

The target in experiment [2] is T1, Kappa-type opioid receptor (Homo sapiens, UniProt P41145). The experiment is described as follows: Displacement of 3H-U69593 from human KOR expressed in HEK293 cells at 50 uM after 90 mins by micro beta scintillation counting analysis. Format: cell-based. The procedure, abridged:
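Primary screen of 3H-U69593 binding at cloned human KOR in HEK293 cells, using a single compound concentration of 50 µM tested in quadruplicate. Percent inhibition of radioligand binding is reported.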

Experiment [3] has as its target T1, Kappa-type opioid receptor. The experiment is described as follows: Displacement of 3H-U69593 from human KOR expressed in HEK293 cells after 90 mins by micro beta scintillation counting analysis. Format: cell-based. The procedure, abridged: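 Competition binding with 3H-U69593 at cloned human KOR expressed in HEK293 cells. Ki was derived from the curves; normalized data from three independent assays were pooled, mean ± SEM.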

The target of experiment [4] is T1, Kappa-type opioid receptor. The experiment is described as follows: Agonist activity at human KOR expressed in HEK293T cells coexpressing Gi assessed as Gi-mediated inhibition of cAMP production at 10 uM incubated for 15 mins followed by Gs activator isoproterenol addition measured after 15 mins by luciferase reporter gene assay relative to Sal-A. Format: functional, cell-based. The settings on record: HEK-293T. A digest of the protocol: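 HEK293T cells co-transfected with human KOR and a split-luciferase GloSensor cAMP biosensor, plated overnight at 15,000 cells/well in DMEM + 1% dialyzed FBS. Loaded 1 h with 20 mM HEPES/1× HBSS pH 7.4 containing 4 mM luciferin. Drug added for 15 min, then isoproterenol (200 nM final, Gs activation via endogenous β2 receptors); luminescence read 15 min later.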

The species named for experiment [5] is Homo sapiens. As to the kind of experiment: Ratio of Ki for KOR M142A mutant (unknown origin) to Ki for human KOR expressed in HEK293 cells. It counts as cell-based.
The species named for experiment [6] is Homo sapiens. As to the kind of experiment: Ratio of Ki for KOR H291A mutant (unknown origin) to Ki for human KOR expressed in HEK293 cells. Format: cell-based.
For experiment [7], the species on record is Homo sapiens. As to the kind of experiment: Ratio of Ki for KOR I294A mutant (unknown origin) to Ki for human KOR expressed in HEK293 cells. It counts as cell-based.
The target in experiment [8] is T1, Kappa-type opioid receptor. The experiment is described as follows: Antagonist activity at KOR (unknown origin) expressed in HTLA cells assessed as inhibition of Sal A-induced beta-arrestin recruitment preincubated for overnight followed by Sal-A addition at 30 mins post compound treatment measured after 20 mins by Bright-Glo luminescence assay. It counts as cell-based. The procedure, abridged: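 HTLA cells transfected overnight, plated at 15,000 cells/well in DMEM with 1% dialyzed FBS on poly-L-Lys, rested ≥6 h. Test compounds added, then Sal A 30 nM 30 min later; overnight incubation. BrightGlo reagent 20 min at room temperature in the dark; luminescence read. Normalized data, mean ± SEM from at least 4 measurements.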
A general note: Arrestin recruitment assays detect the binding of arrestin to an activated receptor.

The target in experiment [9] is T1, Kappa-type opioid receptor. As to the kind of experiment: Antagonist activity at human KOR expressed in HEK293T cells coexpressing Gi assessed as Gi-mediated inhibition of cAMP production incubated for 15 mins followed by Gs activator isoproterenol addition measured after 15 mins by luciferase reporter gene assay. It counts as functional, cell-based. To be noted: HEK-293T. The procedure, abridged: (§1)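 HEK293T cells co-transfected with human KOR and GloSensor split-luciferase cAMP biosensor, plated 15,000 cells/well overnight. Loaded 1 h with 4 mM luciferin in 20 mM HEPES/HBSS pH 7.4. Compounds preincubated 15 min, Sal A 20 nM added for 15 min, then isoproterenol (200 nM final) to drive Gs; luminescence read 15 min later. Sal A shifts analysed by Schild analysis to give KB.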
Background: Changes in cAMP serve as a functional read-out for many G protein-coupled receptors.

Experiment [10] deals with T1, Kappa-type opioid receptor. As to the kind of experiment: Antagonist activity at human KOR expressed in HEK293T cells coexpressing Gi assessed as inhibition of Sal A-induced Gi-mediated reduction of cAMP production incubated for 15 mins followed by Sal A addition for 15 mins and susequent addition of Gs activator isoproterenol measured after 15 mins by luciferase reporter gene assay. Format: functional, cell-based. A digest of the protocol:
as §1

The source made the active and inactive calls. No cut-off for these calls is given here. A value given as a limit tells only on which side of the number the result lay.

T1 sequence (P41145 whole entry): as the sequence (P41145 whole entry M142A) above, with A142M counted along it

As for `Cc1ccc(C(CNC(=O)c2oc3ccc(F)cc3c2C)N2CCCC2)o1` (centres undefined), in experiment [1], the inhibition result was “Active”. Besides, the inhibition is 75.8% in experiment [2] and 40 to 60% in experiment [4]. Further, the Ki in [3] (read-out: Ki) is 660 nM; in experiment [3] (read-out: pKi (converted)), 646 nM.
Turning to `Cc1ncsc1CN1CCCCC1CCc1cccc(O)c1` (centres undefined), the inhibition in [2] was 96.9%. Also, the Ki in [3] (read-out: Ki) was 350 nM.
In experiment [2], `Cc1nc(O)cc(C2CCN(Cc3ccc(C4CCCC4)s3)CC2)n1` yielded an inhibition of 73.7%. Also, in experiment [3] (read-out: Ki), the Ki came out at 8100 nM.
For the molecule `Oc1cccc(CNCc2cc3ccccc3[nH]2)c1`, the inhibition in experiment [2] amounted to 82.4%. In addition, the figures for the Ki in experiment [3] (read-out: Ki) and in [3] (read-out: pKi (converted)) were 710 nM and 676 nM, respectively.
`CN(Cc1ccccc1NC(=O)NCc1ccoc1)C1CCCCC1` came in with an inhibition in experiment [2] of 76.5%. Moreover, the Ki in experiment [3] (read-out: Ki) is 2300 nM.
For the molecule `Cc1c(C(=O)NCC(c2ccco2)N2CCCC2)oc2ccc(Cl)cc12` (centres undefined), the inhibition entry in experiment [1] was “Active”. Further, the figures for the inhibition in experiment [2] and in experiment [4] were 86.5% and 40 to 60%, respectively. Also, the Ki in [3] (read-out: Ki) is 520 nM.
Consider `Oc1cccc(C(O)CNCc2ccc(Cl)cc2Cl)c1` (centres undefined), for which the Ratio Ki in the experiment filed under Homo sapiens [5] is 10; in the experiment filed under Homo sapiens [6], more than 10; in the experiment listed under Homo sapiens [7], more than 10. For the same molecule, the inhibition in experiment [2] was 97.9%; in [8], “Dose-dependent effect”; in experiment [10] (HEK-293T), “Dose-dependent effect”. Besides, the Ki in experiment [3] (read-out: Ki) is 90 nM; in experiment [3] (read-out: pKi (converted)), 83.2 nM; in [8] it was 230 nM. The IC50 in [8] was 1100 nM. Also, the Kb in [9] was 170 nM; in experiment [10] (read-out: pA2 (converted)) it was 166 nM.
Take `CSc1ccc(CN(CCO)Cc2ccc(-c3ccn[nH]3)s2)cc1`: in [2], the inhibition turned out to be 53%. Further, the Ki in experiment [3] (read-out: Ki) came to 3000 nM.
On the same counts, the results for `NC(=O)c1cc(S(=O)(=O)NC2CCN(Cc3ccccc3)CC2)cs1` are 47.3% and 9800 nM.
In the same order, the values of `Oc1cccc(C(O)CNCc2c(Cl)cccc2Cl)c1` (centres undefined) are 80.1% and 2600 nM.
The molecule `CC(CCc1ccc(O)cc1)NCCc1ccccc1` (centres undefined) returned an inhibition in [2] of 70.2%. For the same molecule, in [3] (read-out: Ki), the Ki is 6600 nM.
For `Cc1ccc(C(CNC(=O)c2oc3ccccc3c2C)N2CCCC2)o1` (centres undefined), the inhibition entry in [1] is “Active”. The inhibition in experiment [2] was 69.1%; in [4], 40 to 60%. For the same molecule, the Ki in [3] (read-out: Ki) is 380 nM; in experiment [3] (read-out: pKi (converted)), 363 nM.
On to `CCN(Cc1csc(C)n1)C(C)c1cccc(O)c1` (centres undefined), for which the inhibition in [2] amounted to 74%. Besides, the Ki in [3] (read-out: Ki) is 630 nM; in experiment [3] (read-out: pKi (converted)) it was 562 nM. Also, the Ratio Ki in the experiment filed under Homo sapiens [6] and in the experiment filed under Homo sapiens [7] was more than 10 in each case.
`COc1ccc2oc(C(=O)NCC(c3ccco3)N3CCCC3)c(C)c2c1` (centres undefined) showed an inhibition in experiment [2] of 74%. Besides, the Ki in experiment [3] (read-out: Ki) is 720 nM.
In the same order, the values of `Cc1cc(S(=O)(=O)NCC(=O)NC2CCC2NC(C)C)ccc1F` (centres undefined) are 49.1% and 6200 nM.
On the same counts, the results for `Cc1cc2oc(C(=O)NCC(c3ccco3)N3CCCC3)c(C)c2cc1C` (centres undefined) are 77.5% and 1100 nM.
In the same order, the values of `Oc1ccc(CCC2CCCCN2Cc2ccc(Cl)o2)cc1` (centres undefined) are 95.3% and 500 nM.
Consider `Cc1cccc(C(O)CNC(C)Cn2cc(Br)cn2)c1` (centres undefined), for which the inhibition in experiment [2] came to 49.8%. In addition, the Ki in experiment [3] (read-out: Ki) turned out to be 6400 nM.
As for `O=C(NC[C@@H](c1ccco1)N1CCCC1)c1cc2ccccc2o1`, the inhibition in experiment [2] stood at 64%. In addition, the Ki in experiment [3] (read-out: Ki) is 950 nM; in experiment [3] (read-out: pKi (converted)), 912 nM.
Turning to `COC(=O)[C@@H]1C[C@H](OC(C)=O)C(=O)[C@H]2[C@@]1(C)CC[C@H]1C(=O)O[C@H](c3ccoc3)C[C@]21C`, in the experiment filed under Homo sapiens [5], the Ratio Ki stood at 10.
For `NC1CCc2cc(O)ccc2C1` (centres undefined), in [2], the inhibition was found to be 48.6%. Also, the Ki in experiment [3] (read-out: Ki) was 8300 nM.
On the same counts, the results for `Cc1ccc(-c2ccccc2CN2CC3CNCC3C2)o1` (centres undefined) are 60.7% and 3000 nM.
Turning to `c1ccc(CN2CCC(Nc3nc4ccccc4o3)C2)cc1` (centres undefined), the results for the inhibition in experiment [2] and in [4] were 77.5% and 40 to 60%, respectively. Further, the Ki in experiment [3] (read-out: Ki) turned out to be 2600 nM.
Turning to `COc1ccc(CNCC(O)c2cccc(O)c2)cc1Br` (centres undefined), the figures for the Ratio Ki in the experiment listed under Homo sapiens [5], in the experiment listed under Homo sapiens [6] and in the experiment filed under Homo sapiens [7] were 10, more than 10 and more than 10, respectively. Further, in experiment [2], the inhibition was found to be 98.2%. Further, the Ki in [3] (read-out: Ki) came to 230 nM.

Values taken from ChEMBL document CHEMBL4049419, “Structure-Based Discovery of New Antagonist and Biased Agonist Chemotypes for the Kappa Opioid Receptor” (J Med Chem, 2017).
